Measured values as given in ChEMBL document CHEMBL4819032, “Structure-based design of highly selective 2,4,5-trisubstituted pyrimidine CDK9 inhibitors as anti-cancer agents” (Eur J Med Chem, 2021).
pKi: −log10 of the molar value. Calls of active or inactive are those of the source. The rule behind the calls is not given here.

Experiments:
A2780 [1] = test: Induction of cell cycle arrest in human A2780 cells assessed as accumulation at G1/G0 phase at 5 uM after 24 hrs by propidium iodide staining based flow cytometric analysis (reference value: 56.7%); assay type: functional
In short: (§1)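 4 × 10⁵ A2780 cells cultured 24 h in medium alone or with varying inhibitor concentrations, harvested into hypotonic fluorochrome solution (0.1% sodium citrate, 0.1% Triton X-100, propidium iodide, 100 ug/ml RNase A), and DNA content analysed by flow cytometry. Representative of three independent experiments.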

MDA-MB-468 = test: Growth inhibition of human MDA-MB-468 cells after 48 hrs by MTT assay; assay type: functional
A2780 [2] = test: Induction of apoptosis in human A2780 cells assessed as early apoptotic cells at 5 uM after 24 hrs by Annexin V-FITC/PI staining based flow cytometric analysis (reference value: 1.6%); assay type: functional
In short: (§2)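 A2780 cells cultured 24 h in medium alone or with varying inhibitor concentrations, then stained with FITC-annexin V/PI per kit protocol and analysed by flow cytometry. Run in triplicate and repeated at least twice; significance by one-way ANOVA, p < 0.01.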

A2780 [3] = test: Induction of apoptosis in human A2780 cells assessed as reduction in Mcl-1 protein expression at 5 uM after 6 to 12 hrs by Western blot analysis; assay type: functional, cell-based; conditions: time 6-12 hrs
In short: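 A2780 cells treated for 6 or 12 h, then lysates analysed by Western blotting.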

[4] = molecular target: Cyclin-dependent kinase 9 (Homo sapiens) (UniProt P50750); test: Inhibition of CDK9 in human A2780 cells assessed as reduction in RNAP2 phosphorylation at ser2 residues after 24 hrs by Western blot analysis; assay type: cell-based; conditions: dose 0.5-5 µM
[5] = molecular target: Cyclin-dependent kinase 7/ cyclin H (Homo sapiens, UniProt P50613); test: Inhibition of recombinant human full length CDK7/Cyclin H using peptide as substrate incubated for 40 mins in presence of [gamma-33P]-ATP by scintillation counting method; assay type: protein-complex assay
In short: (§3)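 Radiometric kinase assay with ATP at each kinase's Km(app). IC50 values come from 10-point dose-response curves, and apparent Ki is calculated from IC50 and the kinase's Km(ATP).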

A2780 [6] = test: Induction of apoptosis in human A2780 cells assessed as reduction in Mcl-1 protein expression after 24 hrs by Western blot analysis; assay type: functional, cell-based; conditions: dose 0.5-5 µM
In short: (§4)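 A2780 cells treated for 24 h over a concentration series, then lysates analysed by Western blotting.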

A2780 [7] = test: Induction of apoptosis in human A2780 cells assessed as reduction in XIAP protein expression after 24 hrs by Western blot analysis; assay type: functional, cell-based; conditions: dose 0.5-5 µM; in short: as §4
A2780 [8] = test: Induction of cell cycle arrest in human A2780 cells assessed as accumulation at pre-G1 phase at 5 uM after 24 hrs by propidium iodide staining based flow cytometric analysis (reference value: 1.2%); assay type: functional
A2780 [9] = test: Induction of apoptosis in human A2780 cells assessed as viable cells at 5 uM after 24 hrs by Annexin V-FITC/PI staining based flow cytometric analysis (reference value: 92%); assay type: functional; conditions: read-out: Activity; in short: as §2
HCT-116 [10] = test: Induction of apoptosis in human HCT-116 cells assessed as reduction in Mcl-1 protein expression after 24 hrs by Western blot analysis; assay type: functional, cell-based; conditions: dose 0.5-5 µM
A2780 [11] = test: Induction of cell cycle arrest in human A2780 cells assessed as accumulation at pre-G1 phase at 1 uM after 24 hrs by propidium iodide staining based flow cytometric analysis (reference value: 1.2%); assay type: functional
A2780 [12] = test: Induction of apoptosis in human A2780 cells assessed as increase in cleaved PARP protein expression at 0.5 to 5 uM after 24 hrs by Western blot analysis; assay type: functional, cell-based; conditions: dose 0.5-5 µM; in short: as §4
A2780 [13] = test: Induction of apoptosis in human A2780 cells assessed as early apoptotic cells at 0.5 uM after 24 hrs by Annexin V-FITC/PI staining based flow cytometric analysis (reference value: 1.6%); assay type: functional; in short: as §2
A2780 [14] = test: Induction of apoptosis in human A2780 cells assessed as early apoptotic cells at 2 uM after 24 hrs by Annexin V-FITC/PI staining based flow cytometric analysis (reference value: 1.6%); assay type: functional; in short: as §2
[15] = molecular target: Mitogen-activated protein kinase kinase kinase 9 (Homo sapiens) (UniProt P80192); test: Inhibition of recombinant human full length MLK1 (134 to 414 residues)using casein as substrate incubated for 40 mins by scintillation counting method
In short: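 The 60-kinase diversity panel was run as a radiometric assay with ATP at each kinase's Km(app). Compound was tested at one fixed concentration across all kinases.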

A2780 [16] = test: Induction of apoptosis in human A2780 cells assessed as necrotic cells at 5 uM after 24 hrs by Annexin V-FITC/PI staining based flow cytometric analysis (reference value: 3.6%); assay type: functional; in short: as §2
[17] = molecular target: Cyclin-dependent kinase 1/cyclin B1 (Homo sapiens, UniProt P06493); test: Inhibition of recombinant human full length CDK1/Cyclin B using histone H1 as substrate incubated for 40 mins in presence of [gamma-33P]-ATP by scintillation counting method; assay type: protein-complex assay; in short: as §3
[18] = molecular target: Cyclin-dependent kinase 9 (Homo sapiens) (UniProt P50750); test: Inhibition of CDK9 in human A2780 cells assessed as reduction in RNAP2 phosphorylation at ser5 residues after 24 hrs by Western blot analysis; assay type: cell-based; conditions: dose 0.5-5 µM
MCF7 = test: Growth inhibition of human MCF7 cells after 48 hrs by MTT assay; assay type: functional
MIA PaCa-2 = test: Growth inhibition of human MIA PaCa-2 cells after 48 hrs by MTT assay; assay type: functional
HCT-116 [19] = test: Growth inhibition of human HCT-116 cells after 48 hrs by MTT assay; assay type: functional
A2780 [20] = test: Induction of apoptosis in human A2780 cells assessed as viable cells at 0.5 uM after 24 hrs by Annexin V-FITC/PI staining based flow cytometric analysis (reference value: 92%); assay type: functional; conditions: read-out: Activity; in short: as §2
Homo sapiens = species on record: Homo sapiens; test: Selectivity index, ratio of Ki for inhibition of recombinant human full length CDK9/Cyclin T1 to Ki for inhibition of recombinant human full length CDK7/Cyclin H
A2780 [21] = test: Induction of cell cycle arrest in human A2780 cells assessed as accumulation at S phase at 1 uM after 24 hrs by propidium iodide staining based flow cytometric analysis (reference value: 20%); assay type: functional; in short: as §1
HCT-116 [22] = test: Induction of apoptosis in human HCT-116 cells assessed as increase in p21 protein expression at 0.5 to 5 uM after 24 hrs by Western blot analysis; assay type: functional, cell-based; conditions: dose 0.5-5 µM
A2780 [23] = test: Induction of apoptosis in human A2780 cells assessed as necrotic cells at 2 uM after 24 hrs by Annexin V-FITC/PI staining based flow cytometric analysis (reference value: 3.6%); assay type: functional; in short: as §2

Sequence of Cyclin-dependent kinase 9 (Homo sapiens) (P50750 whole entry): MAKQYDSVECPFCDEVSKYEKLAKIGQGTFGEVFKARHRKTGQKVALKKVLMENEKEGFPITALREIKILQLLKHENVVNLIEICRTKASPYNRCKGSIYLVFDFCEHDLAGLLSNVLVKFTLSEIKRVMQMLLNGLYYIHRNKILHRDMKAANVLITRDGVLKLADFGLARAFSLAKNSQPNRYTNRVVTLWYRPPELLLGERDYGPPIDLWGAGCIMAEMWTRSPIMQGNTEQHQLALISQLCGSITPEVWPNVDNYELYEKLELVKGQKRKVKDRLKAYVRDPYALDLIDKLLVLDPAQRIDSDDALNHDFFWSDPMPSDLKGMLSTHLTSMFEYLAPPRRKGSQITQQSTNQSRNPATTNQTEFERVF
Sequence of Mitogen-activated protein kinase kinase kinase 9 (Homo sapiens) (P80192 whole entry, looked up, the tested form may be a part): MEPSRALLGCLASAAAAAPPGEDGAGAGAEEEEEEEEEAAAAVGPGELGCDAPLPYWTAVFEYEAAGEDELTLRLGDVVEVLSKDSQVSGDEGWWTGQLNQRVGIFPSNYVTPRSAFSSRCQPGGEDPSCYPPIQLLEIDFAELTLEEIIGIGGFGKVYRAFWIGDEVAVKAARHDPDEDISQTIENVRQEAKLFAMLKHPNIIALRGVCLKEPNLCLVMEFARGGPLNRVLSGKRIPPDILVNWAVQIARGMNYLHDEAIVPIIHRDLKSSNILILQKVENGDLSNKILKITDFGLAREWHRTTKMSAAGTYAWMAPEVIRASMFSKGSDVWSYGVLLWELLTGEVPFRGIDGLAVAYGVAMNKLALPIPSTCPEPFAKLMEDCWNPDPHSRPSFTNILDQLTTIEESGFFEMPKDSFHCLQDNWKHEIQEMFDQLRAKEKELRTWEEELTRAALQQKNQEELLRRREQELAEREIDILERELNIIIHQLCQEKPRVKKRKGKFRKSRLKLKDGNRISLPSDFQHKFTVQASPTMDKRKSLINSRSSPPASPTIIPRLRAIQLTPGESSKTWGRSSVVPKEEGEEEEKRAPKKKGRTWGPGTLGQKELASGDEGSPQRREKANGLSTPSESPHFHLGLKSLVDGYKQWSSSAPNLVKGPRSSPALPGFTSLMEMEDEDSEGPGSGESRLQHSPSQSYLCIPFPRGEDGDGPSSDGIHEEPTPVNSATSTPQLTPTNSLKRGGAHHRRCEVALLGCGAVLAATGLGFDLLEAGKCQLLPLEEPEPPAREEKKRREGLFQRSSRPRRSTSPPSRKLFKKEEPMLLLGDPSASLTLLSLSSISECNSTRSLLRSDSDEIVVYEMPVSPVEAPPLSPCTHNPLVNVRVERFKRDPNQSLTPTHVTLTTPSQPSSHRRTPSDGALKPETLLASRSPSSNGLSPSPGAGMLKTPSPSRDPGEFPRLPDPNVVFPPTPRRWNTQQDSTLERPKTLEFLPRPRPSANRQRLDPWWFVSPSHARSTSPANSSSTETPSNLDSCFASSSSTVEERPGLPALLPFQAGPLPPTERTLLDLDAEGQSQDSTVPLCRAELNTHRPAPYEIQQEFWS
Sequence of Cyclin-dependent kinase 7/ cyclin H (P51946 whole entry): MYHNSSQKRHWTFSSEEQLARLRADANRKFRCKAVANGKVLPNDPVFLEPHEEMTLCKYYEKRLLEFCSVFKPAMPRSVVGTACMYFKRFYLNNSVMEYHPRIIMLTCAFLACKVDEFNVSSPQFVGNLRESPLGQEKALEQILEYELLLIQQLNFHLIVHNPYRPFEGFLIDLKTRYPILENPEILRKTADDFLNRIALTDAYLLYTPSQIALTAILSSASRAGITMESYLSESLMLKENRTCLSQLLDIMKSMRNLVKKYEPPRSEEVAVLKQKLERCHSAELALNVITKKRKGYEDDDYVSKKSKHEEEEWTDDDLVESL
Sequence of Cyclin-dependent kinase 7/ cyclin H (P50613 whole entry): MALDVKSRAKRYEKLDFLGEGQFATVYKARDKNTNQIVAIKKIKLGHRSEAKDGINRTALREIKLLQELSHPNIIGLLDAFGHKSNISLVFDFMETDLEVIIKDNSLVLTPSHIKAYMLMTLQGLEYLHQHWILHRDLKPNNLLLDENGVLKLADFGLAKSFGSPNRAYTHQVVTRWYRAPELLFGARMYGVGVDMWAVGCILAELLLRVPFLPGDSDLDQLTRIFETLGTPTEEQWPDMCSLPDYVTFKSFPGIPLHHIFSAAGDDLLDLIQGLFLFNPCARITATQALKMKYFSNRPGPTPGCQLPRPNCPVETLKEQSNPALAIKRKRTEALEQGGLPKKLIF
Sequence of Cyclin-dependent kinase 1/cyclin B1 (P06493 whole entry): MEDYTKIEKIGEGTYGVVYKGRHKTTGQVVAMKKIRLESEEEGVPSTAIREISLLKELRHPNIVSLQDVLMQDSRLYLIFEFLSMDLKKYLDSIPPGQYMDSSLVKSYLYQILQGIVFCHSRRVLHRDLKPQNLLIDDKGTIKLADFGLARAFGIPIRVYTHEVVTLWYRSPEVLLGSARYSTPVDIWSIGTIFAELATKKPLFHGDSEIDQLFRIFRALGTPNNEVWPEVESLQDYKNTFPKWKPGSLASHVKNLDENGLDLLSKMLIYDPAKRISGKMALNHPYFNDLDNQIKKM
Sequence of Cyclin-dependent kinase 1/cyclin B1 (P14635 whole entry, further chain): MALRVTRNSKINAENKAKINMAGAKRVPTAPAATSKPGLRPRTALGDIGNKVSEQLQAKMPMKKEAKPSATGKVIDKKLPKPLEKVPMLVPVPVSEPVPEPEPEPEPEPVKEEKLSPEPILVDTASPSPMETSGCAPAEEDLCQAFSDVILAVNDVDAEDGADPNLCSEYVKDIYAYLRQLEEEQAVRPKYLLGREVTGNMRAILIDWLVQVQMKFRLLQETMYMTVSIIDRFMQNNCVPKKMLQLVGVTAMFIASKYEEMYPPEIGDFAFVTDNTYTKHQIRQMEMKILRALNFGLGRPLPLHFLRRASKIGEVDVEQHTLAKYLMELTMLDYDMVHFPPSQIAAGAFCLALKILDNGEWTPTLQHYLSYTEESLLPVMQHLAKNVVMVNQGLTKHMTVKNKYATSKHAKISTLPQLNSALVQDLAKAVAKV

- GI50 (MDA-MB-468): 1460 nM
- inhibition [4]: Dose-Dependent Effect
- pKi [5]: 6.26
- inhibition [15]: Active
- pKi [17]: 5.93
- inhibition [18]: Dose-Dependent Effect
- GI50 (MCF7): 1340 nM
- GI50 (MIA PaCa-2): 1070 nM
- GI50 (HCT-116 [19]): 1070 nM
- Ratio Ki (Homo sapiens): > 50
Compound: CNc1nc(C)c(-c2nc(Nc3cccc(N4CCN5CCC4CC5)c3)ncc2C)s1
- Activity (A2780 [1]): 31.5%
- Activity (A2780 [2]): 24.65%
- Activity (A2780 [3]): Active
- Activity (A2780 [6]): Dose-Dependent Effect
- Activity (A2780 [7]): Dose-Dependent Effect
- Activity (A2780 [8]): 34%
- viability at 5 µM (A2780 [9]): 22.6%
- Activity (HCT-116 [10]): Dose-Dependent Effect
- Activity (A2780 [11]): 6.5%
- Activity (A2780 [12]): Active
- Activity (A2780 [13]): 3.6%
- Activity (A2780 [14]): 14.4%
- Activity (A2780 [16]): 5.6%
- viability at 0.5 µM (A2780 [20]): 88.3%
- Activity (A2780 [21]): 7.6%
- Activity (HCT-116 [22]): Active
- Activity (A2780 [23]): 2.5%
